Data on 2 molecules can be found in ChEMBL document CHEMBL5352422, “Development of l-Dopa-containing diketopiperazines as blood-brain barrier shuttle” (Eur J Med Chem, 2022).

Activity calls are given as the source filed them. The calls are words filed in the database; no cut-off is given here.

The nature of data set [1]: Antioxidant activity against Primary human whole blood cell assessed as trolox equivalent of total antioxidant capacity at 10 nM incubated for 24 hrs (19.3 to 32.5 mmolequiv/L ). The class given is functional.
Data set [2] can be described thus: Genotoxicity in human Lymphocyte assessed as micronuclei formation measured per 1000 cells at 100 nM incubated for 72 hrs giemsa staining based analysis (reference value: 4.5 to 17.9). Particulars: 0.1 µM. Format: toxicity, cell-based. The essentials:
(§1)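 Human whole-blood lymphocyte cultures with phytohemagglutinin, incubated with compound for 72 h at 37 °C. Cytochalasin B added at 44 h. Cells fixed in ice-cold methanol/acetic acid 1:1, cytospun, Giemsa-stained. At least 1000 binucleated lymphocytes per concentration scored for micronuclei by one observer.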

Data set [3] is described as follows: Antioxidant activity against Primary human whole blood cell assessed as trolox equivalent of total antioxidant capacity at 50 nM incubated for 24 hrs (19.3 to 32.5 mmolequiv/L ). The class given is functional.
Data set [4] in a line: Antioxidant activity against Primary human whole blood cell assessed as H2O2 equivalent of total oxidative stress at 10 nM incubated for 24 hrs (0.6 to 1.9 micromolequiv/L). The class given is functional.
The nature of data set [5]: Antioxidant activity against rat Cerebral cortex cell assessed as H2O2 equivalent of total oxidative stress at 50 nM incubated for 24 hrs (0.7 to 2.3 micromolequiv/L). Format: functional, Cerebral cortex neuron.
A short description of data set [6]: Induction of DNA damage in rat Cerebral cortex cell assessed as total DNA damage score at 500 nM incubated for 24 hrs by Comet assay (reference value: 36.8 to 89.2). The class given is functional, Cerebral cortex neuron.
The nature of data set [7]: Induction of DNA damage in rat Cerebral cortex cell assessed as total DNA damage score at 50 nM incubated for 24 hrs by Comet assay (reference value: 36.8 to 89.2). Format: functional, Cerebral cortex neuron.
A short description of data set [8]: Induction of DNA damage in rat Cerebral cortex cell assessed as 8-OH-dG adducts formation at 100 nM incubated for 24 hrs by […] (reference value: 0.14 to 1.92 pg/ml). The class given is functional, Cerebral cortex neuron.
Data set [9] in a line: Genotoxicity in human Lymphocyte assessed as micronuclei formation measured per 1000 cells at 10 nM incubated for 72 hrs giemsa staining based analysis (reference value: 4.5 to 17.9). Format: toxicity, cell-based. Particulars: 0.01 µM. In short, it runs like this:
as §1

Data set [10] in a line: Antioxidant activity against Primary human whole blood cell assessed as H2O2 equivalent of total oxidative stress at 500 nM incubated for 24 hrs (0.6 to 1.9 micromolequiv/L). Format: functional.
A short description of data set [11]: Genotoxicity in human Lymphocyte assessed as sister chromatid exchange measured per cells at 500 nM incubated for 72 hrs giemsa staining based fluorescence method (reference value: 6.6 to 14.3). Format: toxicity, cell-based. Particulars: 0.5 µM.
Data set [12] is described as follows: Genotoxicity in human Lymphocyte assessed as sister chromatid exchange measured per cells at 10 nM incubated for 72 hrs giemsa staining based fluorescence method (reference value: 6.6 to 14.3). Format: toxicity, cell-based. Particulars: 0.01 µM.
Data set [13] in a line: Stability of the compound in stimulated gastric fluid at 10 mg/ml pepsin by measuring half life measured upto 60 mins by HPLC analysis. The class given is ADME. Particulars: simulated gastric fluid with pepsin. In short, it runs like this:
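USP simulated gastric fluid containing pepsin, preheated, in a 37 °C shaking water bath. Samples at 0, 15, 30 and 60 min were deproteinized with ice-cold acetonitrile containing 0.5% formic acid, centrifuged at 4 °C, filtered and analyzed by HPLC. Means of three experiments.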

Data set [14] can be described thus: Antioxidant activity against Primary human whole blood cell assessed as H2O2 equivalent of total oxidative stress at 250 nM incubated for 24 hrs (0.6 to 1.9 micromolequiv/L). The class given is functional.
Data set [15] is described as follows: Antioxidant activity against Primary human whole blood cell assessed as trolox equivalent of total antioxidant capacity at 500 nM incubated for 24 hrs (19.3 to 32.5 mmolequiv/L ). The class given is functional.
The nature of data set [16]: Antioxidant activity against rat Cerebral cortex cell assessed as trolox equivalent of total antioxidant capacity at 500 nM incubated for 24 hrs (14.7 to 27.5 mmolequiv/L ). The class given is functional, Cerebral cortex neuron.
Data set [17] in a line: Stability in human plasma assessed as half life by HPLC method. Format: ADME, cell-free. The essentials:
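Stock added to 37 °C human plasma diluted with 0.02 M phosphate buffer pH 7.4 to 80% plasma. Aliquots taken over time were quenched with 0.01 M HCl in methanol, centrifuged 5 min at 5000 g, and supernatant analyzed by HPLC-UV. t1/2 and k_obs are means of three experiments ± SD.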

A short description of data set [18]: Genotoxicity in human Lymphocyte assessed as sister chromatid exchange measured per cells at 100 nM incubated for 72 hrs giemsa staining based fluorescence method (reference value: 6.6 to 14.3). The class given is toxicity, cell-based. Particulars: 0.1 µM.
The nature of data set [19]: Induction of DNA damage in Primary human whole blood cell assessed as 8-OH-dG adducts formation at 500 nM incubated for 24 hrs by […] (reference value: 0.12 to 2.21 pg/ml). Format: functional.
The nature of data set [20]: Stability of the compound in stimulated intestinal fluid at 40 mg/ml pancreatin by measuring observed rate constant measured upto 180 mins by HPLC analysis. Format: ADME. Particulars: simulated gi fluid, 3 h. The essentials: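 USP simulated intestinal fluid containing pancreatin, in a 37 °C shaking water bath. Samples at 0, 60, 120 and 180 min were quenched with ice-cold acetonitrile containing 0.5% formic acid, centrifuged at 4 °C for 10 min, filtered and analyzed by HPLC. Means of three experiments ± SD.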

The subject of data set [21] is PC-12. The experiment in a line: Upregulation of GSTA-2 expression in MPP+ induced rat PC-12 cells at 100 nM pretreated with compound for 24 hrs followed by MPP+ stimulation and measured after 6 hrs. The class given is functional, cell-based. Particulars: time 30.0 hrs. In short, it runs like this:
(§2)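 PC12 cells pretreated 24 h with compound, then exposed to 25 μM MPP+ for 6 h. mRNA quantified by real-time PCR (95 °C 3 min, then 40 cycles of 95 °C 10 s and 62 °C 30 s), samples in triplicate. Values normalized to β-actin, expressed as 2^-ΔΔCt with untreated cells set to 1.0. n = 3.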

In data set [22] the test system is PC-12. The experiment in a line: Upregulation of GCLM expression in MPP+ induced rat PC-12 cells at 100 nM pretreated with compound for 24 hrs followed by MPP+ stimulation and measured after 6 hrs. The class given is functional, cell-based. Particulars: time 30.0 hrs. The essentials: as §2
Data set [23] relates to PC-12. The experiment in a line: Upregulation of GR expression in MPP+ induced rat PC-12 cells at 100 nM pretreated with compound for 24 hrs followed by MPP+ stimulation and measured after 6 hrs. Particulars: time 30.0 hrs. The class given is functional, cell-based. The essentials: as §2
Data set [24] deals with PC-12. The experiment in a line: Upregulation of xCT expression in MPP+ induced rat PC-12 cells at 100 nM pretreated with compound for 24 hrs followed by MPP+ stimulation and measured after 6 hrs. Format: functional, cell-based. Particulars: time 30.0 hrs. The essentials: as §2

Turning to `C=CCSC[C@H]1NC(=O)[C@H](Cc2ccc(OC(C)=O)c(OC(C)=O)c2)NC1=O`, the Activity was 19.2 mmolequiv/L in data set [1]; 5 in data set [2]; 19.4 mmolequiv/L in [3]; 0.6 umolequiv/L in data set [4]; 0.7 umolequiv/L in data set [5]; 37.6 in [6]. Moreover, the Activity in data set [7] turned out to be 36.4; in data set [8], 0.15 pg/mL; in data set [9] it was 4.7; in [10] it was 0.7 umolequiv/L; in data set [11], 7; in [12], 6.8. In addition, the Activity in data set [14] is 0.7 umolequiv/L; in data set [15], 18.4 mmolequiv/L; in data set [16] it was 14.9 mmolequiv/L; in [18], 6.9; in data set [19] it was 0.13 pg/mL. The half-life in data set [13] was 24.2 h; in data set [17] it was 0.096 h.
For `C#CCSC[C@H]1NC(=O)[C@H](Cc2ccc(OC(C)=O)c(OC(C)=O)c2)NC1=O`, the Kobs in data set [20] is 0.27 h⁻¹. The Activity in data set [1] stood at 19.4 mmolequiv/L; in [2], 4.9; in data set [3], 19.5 mmolequiv/L; in data set [4], 0.6 umolequiv/L; in data set [5], 0.6 umolequiv/L; in data set [6] it was 38.1. In addition, the Activity was 37.2 in data set [7]; 0.14 pg/mL in data set [8]; 4.6 in data set [9]; 0.7 umolequiv/L in data set [10]; 6.9 in [11]; 6.5 in [12]. The Activity in [14] stood at 0.7 umolequiv/L; in [15], 19.4 mmolequiv/L; in data set [16] it was 14.8 mmolequiv/L; in data set [18], 6.6; in data set [19] it was 0.13 pg/mL. Further, the outcome with PC-12 [21], in the data set with PC-12 [22], with PC-12 [23] and in the data set on PC-12 [24] was Active. Further, the half-life was 91 h in data set [13] and 2.09 h in data set [17].
